This passage reports IC50, ED50 and Kb results from ChEMBL document CHEMBL1133430, “8-Methylureido-4,5-dihydro-4-oxo-10H-imidazo[1,2-a]indeno[1,2-e]pyrazines: highly potent in vivo AMPA antagonists” (Bioorg Med Chem Lett, 2000).

pIC50: −log10 of the molar value.

Test [1] has as its target Glutamate receptor ionotropic, AMPA (Rattus norvegicus, UniProt P19490+P19491+P19492+P19493). In words: The compound was tested for its affinity for Ionotropic glutamate receptor AMPA in in vitro binding assay on rat cortical membrane preparations using [3H]AMPA as ligand.
The target in another test is Glutamate NMDA receptor. The test is described as follows: In vitro affinity for N-methyl-D-aspartate glutamate receptor 1 using [3H]5,7-dichlorokynurenate([3H]-DCKA) as ligand. The class given is protein-complex assay. In short, it runs like this:
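Competition binding on rat cerebral cortex membranes at the NMDA receptor glycine site. IC50 is the mean of at least three determinations, each using at least three test concentrations run in triplicate.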

The test system of test [2] is Mus musculus. In words: Tested in vivo as the dose which protected 50% of the animals from a tonic convulsion (six male CDI mice/dose of compound) after intraperitoneal administration in MES test. Type of test: functional. The procedure, abridged:
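Maximal electroshock (MES) convulsions in male CD1 mice. Compound given ip in 1% Tween-80 in water, 30 min before challenge. Six mice per dose, at least three doses plus a vehicle-alone group. ED50 (mg/kg) is the dose protecting 50% of animals from tonic convulsion.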

For another test, the species on record is Rattus norvegicus. In words: The compound was tested for its inhibition of currents generated by 50 uM Kainate in Xenopus oocytes injected with rat brain mRNA. Type of test: functional. The procedure, abridged: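 Xenopus oocytes injected with rat brain mRNA; AMPA receptor currents evoked by a submaximal kainate concentration, recorded electrophysiologically. Drug stocks in water or DMSO, diluted into recording medium. IC50 obtained by nonlinear least-squares fit to a sigmoidal equation.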

For test [3], the system named is Mus musculus. The test is described as follows: Tested in vivo as the dose which protected 50% of the animals from a tonic convulsion (six male CDI mice/dose of compound) after intravenous administration in MES test. The class given is functional. The procedure, abridged:
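Maximal electroshock (MES) convulsions in male CD1 mice. Compound given iv in saline, 5 min before challenge. Six mice per dose, at least three doses plus a vehicle-alone group. ED50 (mg/kg) is the dose protecting 50% of animals from tonic convulsion.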

Test [4] deals with Mus musculus. In words: Tested in vivo as the dose which protected 50% of the animals from a tonic convulsion (six male CDI mice/dose of compound) after intraperitoneal administration in DBA test. The class given is functional. In short, it runs like this:
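Audiogenic seizure test in DBA/2 mice. Compound given ip in 1% Tween-80 in water, 30 min before the sound challenge. Six mice per dose, three doses plus a vehicle-treated group.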

Test [5] deals with Mus musculus. The test is described as follows: Tested in vivo as the dose which protected 50% of the animals from a tonic convulsion (six male CDI mice/dose of compound) after subcutaneous administration in MES test. To be noted: sc. The class given is functional. In short, it runs like this:
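Maximal electroshock (MES) convulsions in male CD1 mice. Compound given sc in 1% Tween-80 in water, 30 min before challenge. Six mice per dose, at least three doses plus a vehicle-alone group. ED50 (mg/kg) is the dose protecting 50% of animals from tonic convulsion.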

The mark [6] stands for this setting: Mus musculus, ip, read-out: ED50.

Regarding `Cc1ccc2c(c1)-c1nc(O)c3nccn3c1C2`, the pIC50 in test [1] was less than 4.00; on Glutamate NMDA receptor, 5.68.

As for `O=C(Nc1ccccc1)Nc1ccc2c(c1)Cc1c-2nc(O)c2nccn12`, the pIC50 was 6.21 in test [1] and less than 4.00 on Glutamate NMDA receptor.

`CC(=O)Nc1ccc2c(c1)Cc1c-2nc(O)c2nccn12`: the values for the negative logarithm of the IC50 (pIC50) (in test [1]; against Glutamate NMDA receptor) were 5.49 and 5.00, respectively.

As for `Nc1ccc2c(c1)Cc1c-2nc(O)c2nccn12`, the pIC50 in test [1] is 5.25; against Glutamate NMDA receptor, 4.66.

Consider `Cc1ccc2c(c1)Cc1c-2nc(O)c2nccn12`, for which the pIC50 in test [1] is 4.52; against Glutamate NMDA receptor, less than 4.00.

Take `O=C(NCc1ccccc1)Nc1ccc2c(c1)Cc1c-2nc(O)c2nccn12`: the pIC50 is 6.96 in test [1] and 4.00 on Glutamate NMDA receptor.

`O=C(Nc1ccc2c(c1)Cc1c-2nc(O)c2nccn12)c1ccccc1`: the pIC50 was 6.35 in test [1] and less than 4.00 at Glutamate NMDA receptor.

`CNC(=O)Nc1cccc2c1Cc1c-2nc(O)c2nccn12`: the values for the pIC50 (in test [1]; against Glutamate NMDA receptor) were 6.52 and 5.64, respectively.

For `Oc1nc2c(n3ccnc13)Cc1c(Cl)cccc1-2`, the pIC50 in test [1] was 4.77; against Glutamate NMDA receptor it was 4.00.

With `Oc1nc2c(n3ccnc13)Cc1c(F)cccc1-2`, the results for the pIC50 (in test [1]; against Glutamate NMDA receptor) were 6.05 and 4.00, respectively.

For `CNC(=O)Nc1ccc2c(c1)Cc1c-2nc(O)c2nccn12`, the pIC50 in test [1] was 7.74; at Glutamate NMDA receptor, 4.00.

In the case of `CCOC(=O)Nc1ccc2c(c1)Cc1c-2nc(O)c2nccn12`, the results for the negative logarithm of the IC50 (pIC50) (in test [1]; against Glutamate NMDA receptor) were 6.17 and 5.08, respectively.

For `Oc1nc2c(n3ccnc13)Cc1ccc(F)cc1-2`, the negative logarithm of the IC50 (pIC50) in test [1] was 6.01; against Glutamate NMDA receptor, 6.00.

With `Oc1nc2c(n3ccnc13)Cc1cc(-n3ccnc3)ccc1-2`, the pIC50 was 4.00 in test [1] and less than 4.00 on Glutamate NMDA receptor.

Turning to `COc1ccc2c(c1)Cc1c-2nc(O)c2nccn12`, the negative logarithm of the IC50 (pIC50) in test [1] is 5.48; at Glutamate NMDA receptor, 5.28.

For `Oc1nc2c(n3ccnc13)Cc1cc(F)ccc1-2`, the results for the pIC50 (in test [1]; at Glutamate NMDA receptor) were 6.60 and 5.11, respectively.

In the case of `O=S(=O)(O)c1ccc2c(c1)Cc1c-2nc(O)c2nccn12`, the pIC50 in test [1] is 4.52; against Glutamate NMDA receptor, less than 4.00.

As to `Oc1nc2c(n3ccnc13)Cc1ccccc1-2`, it took a dose of 62 mg/kg to reach the 50% effect level with Mus musculus [2] (ip) (ED50). In the test filed under Rattus norvegicus (Rattus norvegicus), this molecule had a Kb of 0.0018 µM.

In the case of `CN(C)C(=O)Nc1ccc2c(c1)Cc1c-2nc(O)c2nccn12`, the pIC50 was 7.43 in test [1] and 4.00 at Glutamate NMDA receptor.

Regarding `Oc1nc2c(n3ccnc13)Cc1cc(Br)ccc1-2`, the pIC50 in test [1] was 5.70; against Glutamate NMDA receptor, less than 4.00.

Consider `O=C(NCCc1ccccc1)Nc1ccc2c(c1)Cc1c-2nc(O)c2nccn12`, for which the negative logarithm of the IC50 (pIC50) was 6.89 in test [1] and less than 4.00 on Glutamate NMDA receptor.

For the molecule `CNC(=O)Nc1ccc2c(c1)/c(=C/C(=O)O)c1c2nc(O)c2nccn21`, the pIC50 in test [1] is 7.72; against Glutamate NMDA receptor, 4.00; in the test listed under Rattus norvegicus (Rattus norvegicus), 8.52. Besides, the ED50 in the test on Mus musculus [2] (setting [6]) came out at 11 mg/kg; in the test with Mus musculus [3], 5.6 mg/kg; with Mus musculus [4] (setting [6]) it was 1.6 mg/kg.

In the case of `Oc1nc2c(n3ccnc13)Cc1ccc(Cl)cc1-2`, the pIC50 in test [1] was 5.52; on Glutamate NMDA receptor it was 6.74.

As for `CCNC(=O)Nc1ccc2c(c1)Cc1c-2nc(O)c2nccn12`, the pIC50 in test [1] is 7.07; against Glutamate NMDA receptor, 5.00.

As to `Oc1nc2c(n3ccnc13)Cc1cc(Cl)ccc1-2`, the pIC50 is 4.80 in test [1] and less than 4.00 at Glutamate NMDA receptor.

Take `NC(=O)Nc1ccc2c(c1)Cc1c-2nc(O)c2nccn12`: the negative logarithm of the IC50 (pIC50) in test [1] was 5.90; at Glutamate NMDA receptor, less than 4.00.

`O=C(Cc1ccccc1)Nc1ccc2c(c1)Cc1c-2nc(O)c2nccn12`: the pIC50 in test [1] is 6.74; on Glutamate NMDA receptor, 4.00.

As for `CNC(=O)Nc1ccc2c(c1)C(CC(=O)O)c1c-2nc(O)c2nccn12` (racemic), the pIC50 in test [1] is 8.10; against Glutamate NMDA receptor it was 4.85; in the test listed under Rattus norvegicus, 7.70. Moreover, the ED50 with Mus musculus [5] was determined as 2 mg/kg; in the test with Mus musculus [2], 1.8 mg/kg; in the test on Mus musculus [3] it was 1 mg/kg; in the test on Mus musculus [4], 0.6 mg/kg.

For the molecule `CNC(=O)Nc1ccc2c(c1)C(CC(=O)O)c1c-2nc(O)c2nccn12` (single isomer, unassigned; (+)), the pIC50 in test [1] is 8.40; at Glutamate NMDA receptor it was 5.00; in the test listed under Rattus norvegicus, 8.70. For the same molecule, the ED50 with Mus musculus [2] was 1 mg/kg; in the test on Mus musculus [4], 0.9 mg/kg.

Regarding `CNC(=O)Nc1ccc2c(c1)C(CC(=O)O)c1c-2nc(O)c2nccn12` (stereo in doubt; (-)-3), the negative logarithm of the IC50 (pIC50) in test [1] was 7.41; in the test listed under Rattus norvegicus it was 8.17. The figures for the ED50 in the test on Mus musculus [2] and in the test with Mus musculus [4] were 7 mg/kg and 4.4 mg/kg, respectively.

On to `O=c1[nH]c2cc(-n3ccnc3)c([N+](=O)[O-])cc2[nH]c1=O` [YM-90K], for which the ED50 is 12 mg/kg with Mus musculus [2] (ip), 12 mg/kg in the test on Mus musculus [3] and 15 mg/kg with Mus musculus [4] (ip). Moreover, the pIC50 in the test filed under Rattus norvegicus (Rattus norvegicus) was 6.59.
